This is an account of results in ChEMBL document CHEMBL3808367, “Novel HIV-1 Non-nucleoside Reverse Transcriptase Inhibitor Agents: Optimization of Diarylanilines with High Potency against Wild-Type and Rilpivirine-Resistant E138K Mutant Virus” (J Med Chem, 2016).

In series [1] the test system is Human immunodeficiency virus 1. The experiment in a line: Resistance index, ratio of EC50 for […] resistant HIV1 A17 harboring reverse transcriptase K103N/Y181C double mutant infected in human MT2 cells to EC50 for HIV1 3B infected in human MT2 cells. In kind it is functional. The procedure, abridged: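 Fold change is EC50 against A17 (K103N/Y181C) divided by EC50 against IIIB. Both are from the MT-2 assay: 100 TCID50 virus, overnight exposure to compound, then compound-free medium, and day-4 p24 ELISA.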

Series [2] relates to Human immunodeficiency virus 1. The experiment in a line: Resistance index, ratio of EC50 for rilpivirine resistant HIV1 harboring reverse transcriptase K101E mutant infected in human TZM-bl cells to EC50 for HIV1 NL4-3 infected in human TZM-bl cells. The series is classed as functional.
Series [3] has as its system Human immunodeficiency virus 1. The experiment in a line: Resistance index, ratio of EC50 for rilpivirine resistant HIV1 harboring reverse transcriptase E138K mutant infected in human TZM-bl cells to EC50 for HIV1 NL4-3 infected in human TZM-bl cells. In kind it is functional.
A short description of series [4]: Cytotoxicity against human TZM-bl cells assessed as reduction in cell viability after 1 day by CytoTox-Glo assay. The series is classed as cell-based. The following applies: tzm, 24 h. An outline of the steps:
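TZM-bl cells exposed to graded compound concentrations for 1 day, run in parallel with the antiviral assay. Viability read by CytoTox-Glo following the manufacturer's protocol.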

Series [5] relates to Human immunodeficiency virus 1. Description: Antiviral activity against rilpivirine resistant HIV1 harboring reverse transcriptase E138K mutant assessed as inhibition of viral infection in human TZM-bl cells measured after 1 day by luciferase reporter gene assay. The series is classed as functional, organism-based. The following applies: Human immunodeficiency virus 1, TZM-bl, 24 h. Background: In a reporter assay the amount or activity of a reporter protein is the signal.

Series [6] is described as follows: Selectivity index, ratio of CC50 for human TZM-bl cells to EC50 for HIV1 3B infected in human MT2 cells. In kind it is toxicity, cell-based.
Series [7] deals with Human immunodeficiency virus 1. The experiment in a line: Antiviral activity against […] resistant HIV1 A17 harboring reverse transcriptase K103N/Y181C double mutant infected in human MT2 cells measured on day 4 post infection by p24 ELISA method. The following applies: Human immunodeficiency virus 1, A17, MT2, 96 h. The series is classed as functional, organism-based. The procedure, abridged:
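MT-2 cells (10^4 per well) were infected with 100 TCID50 of IIIB or A17 in RPMI 1640 with 10% FBS, with or without graded compound concentrations, overnight. Medium was then replaced with compound-free medium. On day 4, supernatant was mixed with an equal volume of 5% Triton X-100 and p24 was quantified by ELISA. EC50 was calculated from percent inhibition of p24 production.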
In general terms: In an ELISA, binding on a coated surface is turned into a signal by an enzyme label.

Series [8] relates to Human immunodeficiency virus 1. The experiment in a line: Antiviral activity against HIV1 3B infected in human MT2 cells measured on day 4 post infection by p24 ELISA method. The series is classed as functional, organism-based. The following applies: Human immunodeficiency virus 1, 3B, MT2, 96 h.
The test system of series [9] is Human immunodeficiency virus 1. Description: Antiviral activity against HIV1 NL4-3 assessed as inhibition of viral infection in human TZM-bl cells measured after 1 day by luciferase reporter gene assay. In kind it is functional, organism-based. The following applies: Human immunodeficiency virus 1, NL4-3, TZM-bl, 24 h.
Series [10] can be described thus: Aqueous solubility in pH 7.4 phosphate buffer at 10 mg/ml after 4 hrs by UV-HPLC method. The series is classed as physicochemical. The following applies: pH 7.4, 4 h.
A short description of series [11]: Metabolic stability in human liver microsomes assessed as parent compound remaining at 1 uM incubated for 30 mins in presence of NADPH by LC-MS analysis. The series is classed as ADME. The following applies: read-out: Stability. The procedure, abridged: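 Compound at 1 µM final with 0.1 mg/mL human liver microsomes, 5 mM MgCl2, 1.0 mM NADPH in 0.1 M potassium phosphate pH 7.4 at 37 °C. Parent measured by LC-MS/MS (MRM, ESI).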

The subject of another series is Liver microsome. The experiment in a line: Half life in human liver microsomes at 1 uM by LC-MS analysis. In kind it is ADME. The procedure, abridged: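 Compound at 1 µM final with 0.1 mg/mL human liver microsomes, 5 mM MgCl2, 1.0 mM NADPH in 0.1 M potassium phosphate pH 7.4 at 37 °C. Quenched with ice-cold acetonitrile at 0, 5, 15, 30 and 45 min, in duplicate. Parent measured by LC-MS/MS (MRM, ESI).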
(In general: Liver microsomes are a subcellular fraction often used to study metabolism.)

The nature of series [12]: n-octanol-water partition coefficient, logP of compound at pH 7.4 stirred for 24 hrs followed by overnight incubation by HPLC analysis. The series is classed as physicochemical.
A short description of series [13]: Aqueous solubility in 0.01 M Hcl at pH 2 at 10 mg/ml after 4 hrs by UV-HPLC method. In kind it is physicochemical. The following applies: buffer, pH 2, 4 h.
The subject of series [14] is Human immunodeficiency virus 1. The experiment in a line: Resistance index, ratio of EC50 for HIV1 NL4-3 harboring reverse transcriptase K101E mutant infected in human TZM-bl cells to EC50 for HIV1 NL4-3 infected in human TZM-bl cells. In kind it is functional.
Series [15] concerns Human immunodeficiency virus 1. Description: Antiviral activity against HIV1 NL4-3 harboring reverse transcriptase E138K mutant assessed as inhibition of viral infection in human TZM-bl cells measured after 1 day by luciferase reporter gene assay. The series is classed as functional, organism-based. The following applies: Human immunodeficiency virus 1, NL4-3, TZM-bl, 24 h. The procedure, abridged: (§1)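 Single-round infection of TZM-bl cells with 800 TCID50 of NL4-3 or its RT-mutant variants, with compound at various concentrations. After 1 day, medium was replaced by Bright Glo reagent and luminescence was read.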

The test system of series [16] is Human immunodeficiency virus 1. The experiment in a line: Antiviral activity against HIV1 NL4-3 harboring reverse transcriptase K101E mutant assessed as inhibition of viral infection in human TZM-bl cells measured after 1 day by luciferase reporter gene assay. In kind it is functional, organism-based. The following applies: Human immunodeficiency virus 1, NL4-3, TZM-bl, 24 h. An outline of the steps:
as §1

Series [17] deals with Human immunodeficiency virus 1. Description: Resistance index, ratio of EC50 for multidrug resistant HIV1 harboring reverse transcriptase L74V/M41L/V106A/T215Y multimutant infected in human TZM-bl cells to EC50 for HIV1 NL4-3 infected in human TZM-bl cells. The series is classed as functional.
The test system of series [18] is Human immunodeficiency virus 1. The experiment in a line: Resistance index, ratio of EC50 for HIV1 NL4-3 harboring reverse transcriptase E138K mutant infected in human TZM-bl cells to EC50 for HIV1 NL4-3 infected in human TZM-bl cells. The series is classed as functional.
The subject of series [19] is Human immunodeficiency virus 1. The experiment in a line: Antiviral activity against multidrug resistant HIV1 harboring reverse transcriptase L74V/M41L/V106A/T215Y multimutant assessed as inhibition of viral infection in human TZM-bl cells measured after 1 day by luciferase reporter gene assay. The following applies: Human immunodeficiency virus 1, TZM-bl, 24 h. In kind it is functional, organism-based.

Each structure is given as a SMILES string. pEC50: −log10 of the molar value. Converted amounts (≈) assume the structure as drawn.

For `Cc1cc(CCC#N)cc(C)c1Oc1cc(Nc2ccc(C#N)cc2)c(N)cc1Cl`, the figures for the “Ratio EC50” value in [1], in series [2] and in series [3] were 2.7, 3.3 and 1.7, respectively. For the same compound, in [4], the CC50 (usually the concentration giving 50% cytotoxicity) stood at 10400 nM. The pEC50 (as a rule, the EC50 on a negative log10 scale, so that one unit is a factor of ten) in series [5] was 7.71; in series [7], 8.35; in series [8], 8.78; in [9], 7.95. Besides, in series [6], the “Ratio CC50/EC50” value is reported as 6303.
Turning to `CCNC(=O)c1cc(N)c(Nc2ccc(C#N)cc2)cc1Oc1c(C)cc(CCC#N)cc1C`, the solubility (in general, the dissolved amount per volume that the medium holds) in series [10] stood at 1.08 µg/mL (≈ 2.38 µM); in series [13], 69.4 µg/mL (≈ 153 µM). In addition, the remaining at 0.5 h, 1 µM in series [11] stood at 85.2%. Moreover, the “Ratio EC50” value in [2] came to 4; in [3], 1.9. Moreover, the CC50 in series [4] was found to be 105000 nM. Besides, the pEC50 in series [5] was 8.07; in series [8] it was 7.77; in series [9], 8.33. Further, the “Ratio CC50/EC50” value in series [6] stood at 6140. In the series with Liver microsome, this compound yielded a t1/2 of 2.88 h. Besides, the logD (usually lipophilicity at a set pH, counting ionised and neutral species) at 24 h in [12] is 3.63.
As to `COc1cc(/C=C/C#N)cc(Br)c1Oc1ccc(N)c(Nc2ccc(C#N)cc2)n1`, the “Ratio EC50” value in series [14], in series [17] and in [18] was 1.1 throughout. The pEC50 in series [15] is 8.46; in series [16], 8.46; in [19], 8.46; in series [9], 8.49.
